High-throughput results (PubChem BioAssay)
The list is not random: actives were taken first. Their share in the collection is about 1.9%.
FGF22 binding-1 = binders of human FGF22 protein, primary screen, FGF22 synaptogenesis inhibitor project, biophysical, thermal shift, single point | Fibroblast growth factor 22 (Homo sapiens), Q9HCT0 | recombinant FGF22 thermal shift, SYPRO orange fluorescence; percent of sucrose octasulfate shift, DMSO zero | activity (Tm shift, normalised), % at 9.99 µM | 340,000 tested, 1.5% active;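 active = mean Tm shift, scaled 0 neutral to 100 positive control, at about 1.3% or above, every replicate too, limit read from the data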
Target sequence (Q9HCT0 whole entry, looked up): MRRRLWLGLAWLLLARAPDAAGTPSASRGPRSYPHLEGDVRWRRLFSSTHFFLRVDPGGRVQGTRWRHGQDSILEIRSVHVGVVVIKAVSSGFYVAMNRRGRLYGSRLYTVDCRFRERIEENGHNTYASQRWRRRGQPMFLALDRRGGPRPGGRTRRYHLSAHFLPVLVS
ASAP1 inh = inhibitors of human ASAP1 ArfGAP activity, primary screen, biochemical, fluorescence polarization; 360,000 tested, 0.19% active; ASAP1-stimulated ARF1 GTP hydrolysis, GDP FP detection; inhibition, % at 16.5 µM; AID 624377, 2012; Arf-GAP with SH3 domain, ANK repeat and PH domain-containing protein 1 (Homo sapiens), …; in the data active = inhibition above about 25%;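 also: 0% = vehicle with enzyme and substrate and 100% = no enzyme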
Target sequence (Q9ULH1 325-724 limits assumed): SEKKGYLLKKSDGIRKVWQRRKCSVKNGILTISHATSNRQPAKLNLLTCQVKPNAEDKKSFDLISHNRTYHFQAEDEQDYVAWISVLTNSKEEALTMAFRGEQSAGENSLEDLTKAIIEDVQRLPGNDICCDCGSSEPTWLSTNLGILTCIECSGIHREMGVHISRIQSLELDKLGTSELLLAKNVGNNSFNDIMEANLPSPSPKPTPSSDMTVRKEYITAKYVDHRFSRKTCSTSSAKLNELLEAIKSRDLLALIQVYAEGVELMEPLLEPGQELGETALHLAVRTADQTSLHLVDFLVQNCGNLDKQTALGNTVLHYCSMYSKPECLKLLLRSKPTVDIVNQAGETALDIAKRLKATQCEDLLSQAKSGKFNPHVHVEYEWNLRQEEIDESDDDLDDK
Efflux pump mplx = inhibitors of Candida efflux pumps in yeast, primary screen, S. cerevisiae, Nile Red, multiplex | inhibition, % at 10 µM | S. cerevisiae Candida pump triplex | AID 485275, 2010 | 330,000 tested, 0.44% active;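 active = plate passing quality check with inhibition over a set limit, or well fluorescence over plate mean plus 4 SD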;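 also: Nile Red retained in pooled yeast measured as flow cytometry median fluorescence; 0% = buffer negative control and 100% = Enniatin B positive control; higher means more Nile Red kept so more efflux inhibition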
Rtt109 HAT inh = inhibitors of C. albicans Rtt109/Vps75 HAT, primary screen, biochemical, ThioGlo CoA-SH fluorescence, plate reader; Histone acetyltransferase RTT109 (Candida albicans (strain SC5314 / ATCC MYA-2876)), …; purified Rtt109/Vps75, 4 h; inhibition, % at 34.9 µM; 330,000 tested, 0.16% active; AID 540336, 2011;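 active = inhibition of at least 50% in every replicate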
ARFGAP1 inh = inhibitors of rat ARFGAP1 GAP activity, primary screen, biochemical, fluorescence polarization, GDP tracer | 360,000 tested, 0.26% active | AID 651572, 2012 | ADP-ribosylation factor GTPase-activating protein 1 (Rattus norvegicus), Q62848 | Arfgap1-stimulated ARF1 GTP hydrolysis, GDP FP detection | inhibition, % at 16.5 µM;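 active = inhibition above a per-plate limit, mean inhibition of low control wells plus 3 SD, cut at about 25% in these data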;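 also: 0% = DMSO wells with enzyme and 100% = wells lacking Arfgap1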
Target sequence (Q62848 1-136 limits assumed): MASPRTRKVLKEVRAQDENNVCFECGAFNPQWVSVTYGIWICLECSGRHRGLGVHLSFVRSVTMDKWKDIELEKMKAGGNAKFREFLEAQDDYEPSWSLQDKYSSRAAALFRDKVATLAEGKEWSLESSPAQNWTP
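Material: rat Arfgap1 GAP domain (His6, aa 1-136), purified enzyme. Also added: human ARF1(Δ1-17)-GTP substrate. Compound dosing: 16.5 µM single point, 1.26% DMSO. Timing: enzyme reaction 120 min at 25 °C after 20 min preincubation. Signal: GDP detection by fluorescence polarization. Read-out basis: percent inhibition of GAP-stimulated GDP formation, scaled between DMSO and no-Arfgap1 medians.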
FGF22 binding-2 = binders of human FGF22 protein, dose response, FGF22 synaptogenesis inhibitor project, biophysical, thermal shift, cherry-pick retest. 1,000 tested, 2% active. recombinant FGF22 thermal shift, SYPRO orange fluorescence. shares compounds with FGF22 binding-1. thermal shift activity, °C (ΔTm) at 38 µM;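 active = fitted rise in melting shift crosses a set limit at or below the top valid dose tested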
FGF22 TSA DP = binders of human FGF22 protein, dose response, FGF22 synaptogenesis inhibitor project, biophysical, thermal shift, dry powder | shares compounds with FGF22 binding-1 | Thermal shift assay, SYPRO orange, melting temperature shift | Tm shift (activity), % at 38 µM | 50 tested, under 10 active;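 active = compounds whose fitted dose curve of melting temperature shift rises past a set threshold within the tested doses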
TSA no protein = compound-only thermal shift signal without protein, dose response, artefact control for FGF22 binder project, biochemical, cherry-picked samples, RT-PCR instrument; shares compounds with FGF22 binding-1; AC50, µM (series often up to 38 µM); 1,000 tested, 2% active; compound-only SYPRO orange thermal shift counter-screen, no protein;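 active = rising signal whose fitted curve reaches the 0.54 level within the top valid dose, showing a melting point, actives reach about 13 µM in these data; inactive = the rest, including activity in the opposite direction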; also: value is where the raw curve crosses a fixed level and not half-maximal
Starred values were filed as active, the others as inactive; i = inactive; x = no result given; ! = a repeat was not active; [ ] = remark or other dose.

SMILES	FGF22 binding-1	ASAP1 inh	Efflux pump mplx	Rtt109 HAT inh	ARFGAP1 inh	FGF22 binding-2	TSA no protein	others
COc1cccc(NC(=O)CN(C)C(=O)c2cn(-c3ccccc3)nc2-c2cccs2)c1	2.1*	-8.0	0.0	10.1	15.5	0.632	i
CCc1ccc(N2CC(C(=O)OCC(=O)Nc3ccc(C(C)=O)cc3)CC2=O)cc1 (stereo unspecified)	1.9*	1.2	0.0	-1.0	5.4	-0.509	i
C/C(=N\NC(=O)c1ccc(CSc2cccc3cccnc23)cc1)C1CCCCC1	0.1	-7.4	-0.2	-0.9	-11.0	x	x
Cc1ccc2c(C)c(C(=O)Nc3ccc(S(N)(=O)=O)cc3)oc2c1C	0.1	4.5	0.1	4.0	3.0	x	x
O=C(CSc1ccccc1C(=O)O)NC12CC3CC(CC(C3)C1)C2	0.2	-3.6	-0.2	-3.6	4.2	x	x
Nc1c(N(CCO)C(=O)COc2ccc(Cl)cc2)c(=O)[nH]c(=O)n1Cc1ccccc1	1.8*	-8.5	0.0	2.7	10.6	0.053	i
CC1CC(C)CN(C(=O)CNC(=O)c2ccc3ccccc3c2)C1 (stereo unspecified)	0.0	-7.5	-0.1	2.0	12.7	x	x
Nc1n[nH]c(=S)n1/N=C1/C(=O)Nc2ccccc21	1.8*	-3.6	x	8.2	6.7	0.05	i
COc1ccc(/C=N/NC(=O)c2ccc(NS(=O)(=O)c3cccs3)cc2)cc1	1.7*	-0.7	0.2	10.3	-3.1	-0.093	i
NS(=O)(=O)c1cc(C(=O)NC2CCSc3ccccc32)ccc1Cl (stereo unspecified)	1.8*	-10.7	0.0	12.4	-30.9	0.068	i
O=C(Nc1ccc(F)cc1)N[C@@H]1CC[C@H](CCn2cc(-c3ccc(F)cc3)nn2)O[C@H]1CO	2.4*	x	x	x	x	-0.2[42 µM]	i
O=C(NC1CCCCC1)Sc1ccc(Cl)cc1	x	11.5	0.0	-5.6	4.7	x	x
COCC(=O)Nc1ccc2c(c1)[C@H]1C[C@@H](CC(=O)NCCN3CCCCC3)O[C@@H](CO)[C@H]1O2	0.8	x	x	x	x	x	x
CCNC(=O)C[C@H]1CC[C@@H]2[C@H](COC[C@H](O)CN2Cc2ccccc2F)O1	0.0	x	x	x	x	x	x
O=[N+]([O-])c1cc2c(c(CSc3nnc(Nc4ccccc4)s3)c1)OCOC2	x	-6.4	0.0	4.0	-5.2	x	x
CCOc1ccc2nc(N3C(=O)CNC3=S)sc2c1	0.1	16.3	-0.2	-9.7	7.8	x	x
O=C(C[C@@H]1CC[C@H]2[C@@H](COC[C@@H](O)CN2Cc2cc(F)ccc2F)O1)NCc1ccc(F)cc1	2.4*	x	x	x	x	-0.061[42 µM]	i
O=C(C[C@H]1CC[C@@H]2[C@H](COC[C@@H](O)CN2Cc2nccs2)O1)NCc1ccccc1F	6.6*	x	x	x	x	0.048[42 µM]	i
CCc1ccc(OCc2nnc(-c3ccccc3Br)o2)cc1	0.0	7.2	0.1	9.8	12.3	x	x
CC(C)NC(=O)CC(=O)N/N=C\c1ccccc1C(=O)O	0.2	0.8	-0.2	-2.1	-2.4	x	x
CO[C@H]1CN(C)C(=O)c2ccc(NC(=O)C3CCCC3)cc2OC[C@@H](C)N(Cc2cocn2)C[C@H]1C	-0.2	x	x	x	x	x	x
O=C(N/N=C/c1c[nH]c2ccccc12)C1CC1(c1ccccc1)c1ccccc1 (stereo unspecified)	x	1.7	-0.1	-11.6	-3.5	x	x
O=C1C=C(N2CCN(c3ccccn3)CC2)C(=O)c2c(O)ccc(O)c21	0.2	-6.8	x	-0.7	-9.4	x	x
CCCNC(=O)N1CC(=O)N2[C@H](CO)[C@H](c3ccc(-c4cccc(C)c4)cc3)[C@@H]2C1	0.7	x	x	x	x	x	x
CCn1c(=O)[nH]c(=O)c2c(N)c(C(=O)c3cc(F)ccc3F)sc21	27.5*	-1.7	0.0	3.0	14.0	-0.096	i
SMILES	FGF22 binding-1	ASAP1 inh	Efflux pump mplx	Rtt109 HAT inh	ARFGAP1 inh	FGF22 binding-2	TSA no protein	others
O=C(C[C@@H]1CC[C@@H]2[C@H](COC[C@@H](O)CN2S(=O)(=O)c2cccc(F)c2)O1)Nc1ccc(-c2ccccc2)cc1	1.8*	x	x	x	x	0.07[42 µM]	i
COc1ccc(C)cc1NC(=O)C1CCN(S(=O)(=O)c2cccs2)CC1	1.9*	5.0	0.5	2.8	-2.5	0.011	i
COc1ccc(N2CCN(CC(=O)Nc3ccccc3SC)CC2)cc1	-1.5	10.8	-0.1	-3.7	3.2	x	x
O=C(NCCc1c[nH]c2ccccc12)c1ccc(Cl)cc1	2.4*	-10.1	0.0	-1.7	0.5	-0.006	i	FGF22 TSA DP=-0.3
CCN(CC)Cc1c(O)ccc2c(=O)c(-c3ccc4c(c3)OCCO4)coc12	x	-0.4	0.0	4.9	-2.3	x	x
CCOC(=O)c1c(NC(=O)c2ccc(S(=O)(=O)N(C)CC3CCCO3)cc2)sc2c1CCN(C)C2 (stereo unspecified)	0.2	13.4	0.0	29.7	3.9	x	x
CO[C@H]1CN(C)C(=O)c2cc(NS(C)(=O)=O)ccc2OC[C@H](C)N(C(=O)c2ccc3c(c2)OCO3)C[C@@H]1C	0.1	x	x	x	x	x	x
CC1(C)CCC(=O)N2CC[C@H]3C[C@H](OC(=O)Nc4ccccc4)C[C@@H]1[C@H]32	2.1*	3.9	0.1	-4.5	21.7	-0.132	i
Cc1ccc2c(c1)c(CC(=O)Nc1ccc(C)c(F)c1)c(C(=O)O)n2C	1.6*	8.5	0.8	-2.9	2.4	0.162	i
C/C=C/c1ccccc1[C@@H]1[C@@H](C#N)N(C(C)=O)[C@@H]1CO	1.3*	x	x	x	x	-0.004[42 µM]	i
COc1ccc(OC)c(C2CC(=O)N3CN(c4cccc(Cl)c4)CSC3=C2C#N)c1 (stereo unspecified)	0.2	0.7	0.1	-2.0	9.0	x	x
